DAGLB inhibitor – diacylglycerol lipase beta (human) inhibition | inhibition, % at 5.17 µM | Q8NCG7 | actives 0.059% (n = 340,000) | HEK293T DAGLB membrane lysate, EnzChek fluorogenic substrate; in the data active = inhibition above about 34%
Target sequence (Q8NCG7 whole entry, looked up): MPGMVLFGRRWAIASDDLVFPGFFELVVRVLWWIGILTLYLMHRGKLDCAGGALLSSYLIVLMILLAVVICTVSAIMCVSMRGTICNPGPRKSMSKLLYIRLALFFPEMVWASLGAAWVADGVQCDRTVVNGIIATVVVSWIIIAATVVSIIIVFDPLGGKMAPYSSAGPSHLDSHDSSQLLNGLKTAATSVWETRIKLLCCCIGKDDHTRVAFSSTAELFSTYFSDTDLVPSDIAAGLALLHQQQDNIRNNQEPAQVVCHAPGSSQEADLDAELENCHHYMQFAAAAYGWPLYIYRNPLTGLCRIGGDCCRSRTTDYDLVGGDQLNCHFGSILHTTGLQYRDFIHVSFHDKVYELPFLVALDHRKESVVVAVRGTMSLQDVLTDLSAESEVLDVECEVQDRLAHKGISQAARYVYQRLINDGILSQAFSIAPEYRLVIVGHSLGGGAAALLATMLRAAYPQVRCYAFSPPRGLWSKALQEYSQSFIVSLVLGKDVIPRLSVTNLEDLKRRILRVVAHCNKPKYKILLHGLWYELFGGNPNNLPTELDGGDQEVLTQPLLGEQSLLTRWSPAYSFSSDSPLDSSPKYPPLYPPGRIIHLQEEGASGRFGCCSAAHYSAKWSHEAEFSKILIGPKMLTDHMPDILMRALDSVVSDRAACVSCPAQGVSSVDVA
TMEM16A act – activates or potentiates the mouse TMEM16A chloride channel; Q8BHY3; actives 0.3% (n = 340,000); B-score at 10 µM; HEK293 TMEM16A/YFP-H148Q/I152L, iodide quench fluorescence; hits give low values;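 active = fluorescence-ratio B-score plate-corrected deviation score at least 3 library SD below zero, with starting fluorescence score within 5 deviations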;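 also: channel opened by trigger with iodide after compound preincubation; score built on the fluorescence ratio of max minus min over baseline; more negative score means more quench and so TMEM16A activation or potentiation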
ANO1 block – inhibitors of mouse TMEM16A calcium-activated chloride channel; AID 588511; normalized B-score (activity score, 25-100; higher = stronger inhibition) at 10 µM; HEK293 TMEM16A/YFP iodide influx fluorescence, ionomycin; actives 1.2% (n = 310,000); Q8BHY3;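 active = ratio plate-corrected score three or more library SD toward inhibition, starting fluorescence score within five deviations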;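 also: score derived from kinetic fluorescence span divided by baseline fluorescence per well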
MT1-MMP act inh – blocks activation of human MT1-MMP; HT1080 RFP-PRO-GFP cells, GFP/RFP ratio fluorescence, overnight; percent of plate control window, DMSO zero; GFP/RFP ratio change, % at 20 µM; actives 0.061% (n = 360,000);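 active = GFP/RFP ratio change of at least 30% with cell ATP level not reduced by more than half and red fluorescence within 50% of control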
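Read-out: GFP/RFP fluorescence ratio; Test system: RFP-PRO-GFP reporter HT1080 cells; Compound dosing: single-point 20 µM compound, 1% DMSO; Times: overnight compound exposure at 37 °C.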
Hits are given with their value. This is a sample that favours compounds with a hit; in the whole collection about 1.3% have one here.

What do the screens show for `CS(=O)(=O)c1ccc(C2=C(CNC(=O)c3nccs3)[C@H]3CC[C@@H](C2)N3Cc2ccccc2)cc1`?
DAGLB inhibitor: inactive; MT1-MMP act inh: inactive

How did O=C(O)c1ccc(-[n+]2c(-c3ccccc3)cc(-c3ccccc3)cc2-c2ccccc2)cc1 do in these assays?
DAGLB inhibitor: inactive; TMEM16A act: inactive; ANO1 block: inactive; MT1-MMP act inh: inactive

Results for O=C1NC(=O)N(CCc2ccc(F)cc2)C(=O)/C1=C\C=C\c1ccccc1 ?
DAGLB inhibitor: inactive; TMEM16A act: inactive; MT1-MMP act inh: inactive

What do the screens show for `C=CCC1(CCCCC)C(=O)NC(=S)NC1=O`?
DAGLB inhibitor: inactive; TMEM16A act: inactive; MT1-MMP act inh: inactive

Results for CCN(CC)c1ccc(N=Cc2c(O)n(Cc3ccco3)c(=O)[nH]c2=O)cc1 ?
DAGLB inhibitor: inactive; TMEM16A act: inactive; ANO1 block: inactive; MT1-MMP act inh: inactive

What do the screens show for `CN(C)Cc1c[nH]c2cc([N+](=O)[O-])ccc12`?
DAGLB inhibitor: inactive; TMEM16A act: inactive; MT1-MMP act inh: inactive

How did CN1CCCC2c3ccccc3CCC21 (stereo not given) do in these assays?
DAGLB inhibitor: inactive; MT1-MMP act inh: inactive

Results for C/C(CC(c1ccccc1)c1c(O)c2ccccc2oc1=O)=N\Nc1ccc([N+](=O)[O-])cc1[N+](=O)[O-] (stereo not given) ?
DAGLB inhibitor: inactive; TMEM16A act: inactive; ANO1 block: 25; MT1-MMP act inh: inactive

Results for O=C1NC(=O)C2C1C1(Cl)C(Cl)=C(Cl)C2(Cl)C1(Cl)Cl (stereo not given) ?
DAGLB inhibitor: inactive; TMEM16A act: inactive; MT1-MMP act inh: inactive

How did Brc1ccc(-[n+]2c(-c3ccccc3)cc(-c3ccccc3)cc2-c2ccccc2)cc1 do in these assays?
DAGLB inhibitor: inactive; TMEM16A act: inactive; ANO1 block: 100; MT1-MMP act inh: inactive

How did CC1CCN(S(=O)(=O)c2ccc(NN=C(C#N)C#N)cc2)CC1 do in these assays?
ANO1 block: 100

How did COc1ccc(CCNC(C)CCc2ccc(OC)cc2)cc1 (stereo not given) do in these assays?
DAGLB inhibitor: inactive; TMEM16A act: inactive; ANO1 block: inactive; MT1-MMP act inh: inactive

Results for CN1C(=O)NC(=O)/C(=C\C=C\c2ccccc2[N+](=O)[O-])C1=O ?
ANO1 block: 25

Results for N#CC(C#N)=NNc1ccc(S(N)(=O)=O)cc1 ?
DAGLB inhibitor: inactive; TMEM16A act: inactive; ANO1 block: inactive; MT1-MMP act inh: inactive

Results for Cc1ccc(N2C(=O)NC(=O)/C(=C\c3ccoc3)C2=O)cc1 ?
DAGLB inhibitor: inactive; TMEM16A act: -4.58; ANO1 block: inactive; MT1-MMP act inh: inactive

How did CCOC(=O)[C@]12Cc3cc(Cl)ccc3[C@H]1N(C1CCCCC1)C(=O)c1cc(OC)ccc12 do in these assays?
MT1-MMP act inh: inactive

How did CSc1ccc(C(=O)C2CCCN(Cc3cc4ccccc4[nH]3)C2)cc1 (stereo not given) do in these assays?
DAGLB inhibitor: inactive; TMEM16A act: inactive; ANO1 block: 25; MT1-MMP act inh: inactive

Results for CC1CN=C(Nc2ccc(F)cc2)S1 (stereo not given) ?
DAGLB inhibitor: inactive; TMEM16A act: -4.61; ANO1 block: inactive; MT1-MMP act inh: inactive

Results for Cc1cc(OCC(=O)N[C@H](C(=O)O)c2ccccc2)c2c3c(c(=O)oc2c1)CCC3 ?
DAGLB inhibitor: inactive; TMEM16A act: -16.3; ANO1 block: inactive; MT1-MMP act inh: inactive

Results for CCCOC(=O)c1ccc(-[n+]2c(-c3ccccc3)cc(-c3ccccc3)cc2-c2ccccc2)cc1 ?
DAGLB inhibitor: inactive; TMEM16A act: -5.74; ANO1 block: 100; MT1-MMP act inh: inactive

Results for CCC(=NCc1ccc(F)cc1)c1c(O)n(C)c(=O)n(C)c1=O ?
DAGLB inhibitor: inactive; TMEM16A act: inactive; ANO1 block: 100; MT1-MMP act inh: inactive

How did COc1ccc(CNC(C)Cc2cccs2)cc1 (stereo not given) do in these assays?
DAGLB inhibitor: inactive; TMEM16A act: -26.6; ANO1 block: inactive; MT1-MMP act inh: inactive

Results for ClC1=C(Cl)C2(Cl)C3C(Cl)C=CC3C1(Cl)C2(Cl)Cl (stereo not given) ?
DAGLB inhibitor: inactive; TMEM16A act: -15.6; MT1-MMP act inh: inactive

What do the screens show for `CCOC(=O)COc1ccc2c(c1)c(C(C)=O)c(C)n2Cc1ccccc1`?
DAGLB inhibitor: inactive; TMEM16A act: -5.52; ANO1 block: inactive; MT1-MMP act inh: inactive

What do the screens show for `CCC(=NCCC(c1ccccc1)c1ccccc1)c1c(O)n(C)c(=O)n(C)c1=O`?
DAGLB inhibitor: inactive; TMEM16A act: inactive; ANO1 block: inactive; MT1-MMP act inh: inactive

How did CN1[C@@H]2CCC[C@H]1CC(=O)C2 do in these assays?
DAGLB inhibitor: inactive; TMEM16A act: inactive; MT1-MMP act inh: inactive

How did CCC(C)/C=C(C)/C=C/C1=CC2=C(Cl)C(=O)C(C)(OC(C)=O)C(=O)C2=CO1 (stereo not given) do in these assays?
DAGLB inhibitor: inactive; TMEM16A act: inactive; ANO1 block: 100; MT1-MMP act inh: inactive

Results for C[C@@H]1CN([C@@H](C)CO)C(=O)CCCn2nncc2CO[C@H]1CN(C)C(=O)Oc1cccc2ccccc12 ?
DAGLB inhibitor: inactive; MT1-MMP act inh: inactive

Results for COc1ccc(-[n+]2c(-c3ccccc3)cc(-c3ccc(C)cc3)cc2-c2ccccc2)cc1 ?
DAGLB inhibitor: inactive; TMEM16A act: inactive; ANO1 block: 100; MT1-MMP act inh: inactive

What do the screens show for `O=c1oc2ccccc2c(O)c1C(c1ccc([N+](=O)[O-])cc1)c1c(O)c2ccccc2oc1=O`?
DAGLB inhibitor: inactive; TMEM16A act: inactive; MT1-MMP act inh: inactive

Results for CC(=O)N(C)C1=Nc2ccc(Cl)cc2C(c2ccccc2)=[N+]([O-])C1 ?
DAGLB inhibitor: inactive; TMEM16A act: inactive; MT1-MMP act inh: inactive

Results for COC1/C=C/C=C(\C)Cc2cc(O)c(Cl)c(c2)N(C)C(=O)CC(OC(=O)C(C)C)C2(C)OC2C(C)C2CC1(O)NC(=O)O2 (stereo not given) ?
DAGLB inhibitor: inactive; TMEM16A act: -4.95; MT1-MMP act inh: inactive

Results for CC[C@H](C)/C=C(C)/C=C/C1=CC2=C(Cl)C(=O)[C@@](C)(OC(C)=O)C(=O)C2=CO1 ?
DAGLB inhibitor: inactive; TMEM16A act: inactive; ANO1 block: inactive; MT1-MMP act inh: inactive

How did Cc1ccc(C[n+]2c(-c3ccc(C)cc3)cc(-c3ccc(C)cc3)cc2-c2ccc(C)cc2)cc1 do in these assays?
DAGLB inhibitor: inactive; TMEM16A act: inactive; ANO1 block: 100; MT1-MMP act inh: inactive

Results for CCN(CCO)c1ccc(N=Cc2c(O)n(C)c(=S)[nH]c2=O)cc1 ?
TMEM16A act: -10.2; ANO1 block: inactive; MT1-MMP act inh: inactive

Results for CCC(=NCCCN(CC)CC)c1c(O)n(C2CCCCC2)c(=O)[nH]c1=O ?
DAGLB inhibitor: inactive; TMEM16A act: inactive; ANO1 block: 100; MT1-MMP act inh: inactive

Results for CC(=O)c1c(C)n(Cc2ccccc2Cl)c2ccc(O)cc12 ?
DAGLB inhibitor: inactive; TMEM16A act: inactive; ANO1 block: inactive; MT1-MMP act inh: inactive

Bioassay records from PubChem.
